Test results: ChEMBL document CHEMBL1140862, “Berberine analogues as a novel class of the low-density-lipoprotein receptor up-regulators: synthesis, structure-activity relationships, and cholesterol-lowering efficacy” (J Med Chem, 2009)
Active and inactive are the calls of the source. No cut-off for these calls is given here.

What was measured:
[1] = system: HepG2; experiment: Induction of LDLR mRNA expression in human HepG2 cells after 12 hrs by RT-PCR assay relative to untreated control; assay type: functional
Outline: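 HepG2 cells kept in RPMI-1640 with 10% FBS, moved 24 h before dosing to 10% LPDS, then at ~80% confluence to RPMI-1640 with 0.5% LPDS plus compound (5.0 µg/mL in table; concentrations as indicated in figure), 12 h, 37 °C. Total RNA reverse-transcribed, TaqMan real-time PCR, comparative CT method with GAPDH reference; fold of untreated cells (=1); mean of three experiments.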

[2] = system: Rattus norvegicus; experiment: Reduction of blood low density lipoprotein cholesterol level in hyperlipidemic Sprague-Dawley rat at 100 mg/kg, po daily twice for 30 days relative to control; assay type: functional; design: scale not given: the % may be the effect or the level left
Outline: (§1)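 Male Sprague-Dawley rats on HFHC diet 8 weeks, then saline suspension by gavage at 100 (mg/kg)/day, twice daily, 30 days (n = 8; untreated HFHC n = 6; normal-diet controls). Fasted tail-snip blood at end point; total cholesterol and LDL-c by commercial kits; percent reduction versus untreated HFHC control; mean ± SEM.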

[3] = system: HepG2; experiment: Induction of LDLR protein expression in human HepG2 cells at 10 ug/mL after 12 hrs by flow cytometry; assay type: functional, cell-based
Outline: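 HepG2 cells in LPDS medium treated 12 h with 10 µg/mL compound, detached, fixed in 2% paraformaldehyde at 4 °C overnight, blocked, stained on ice 1 h with rabbit polyclonal anti-LDLR (1:25), then FITC goat anti-rabbit IgG (1:50) 30 min; normal rabbit IgG background control; cell-surface fluorescence by flow cytometry.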

[4] = system: Bel-7402; experiment: Induction of LDLR […] in human Bel7402 cells after 12 hrs by RT-PCR assay relative to control; assay type: functional, cell-based
[5] = system: Mus musculus; experiment: Reduction of blood low density lipoprotein cholesterol level in hyperlipidemic C57BL/6J mouse at 100 mg/kg, po daily twice for 21 days relative to control; assay type: functional; design: scale not given: the % may be the effect or the level left
Outline: (§2)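 Male C57BL/6J mice fed HFHC diet 8 weeks, then gavaged twice daily (0.2 mL saline suspension) at 100 (mg/kg)/day for 21 days (n = 8; untreated n = 6). Fasted tail-snip blood; total cholesterol and LDL-c by commercial kits relative to untreated control.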

[6] = system: Mus musculus; experiment: Reduction of blood cholesterol level in hyperlipidemic C57BL/6J mouse at 100 mg/kg, po daily twice for 21 days relative to control; assay type: functional; design: scale not given: the % may be the effect or the level left; outline: as §2
[7] = system: Rattus norvegicus; experiment: Reduction of blood cholesterol level in hyperlipidemic Sprague-Dawley rat at 100 mg/kg, po daily twice; assay type: functional, organism-based; design: dose 100 mg/kg; settings: TDE = time-dependent effect
[8] = system: Rattus norvegicus; experiment: Reduction of blood cholesterol level in hyperlipidemic Sprague-Dawley rat at 100 mg/kg, po daily twice for 30 days relative to control; assay type: functional; design: scale not given: the % may be the effect or the level left; outline: as §1
[9] = Elimination half life in po dosed human; assay type: ADME, organism-based; settings: in vivo, read-out: beta t1/2 (converted)
[10] = system: Rattus norvegicus; experiment: Reduction of blood low density lipoprotein cholesterol level in hyperlipidemic Sprague-Dawley rat at 100 mg/kg, po daily twice; assay type: functional, organism-based; design: dose 100 mg/kg; settings: TDE = time-dependent effect
[11] = system: Rattus norvegicus; experiment: Induction of HMG-CoA reductase mRNA expression in hyperlipidemic Sprague-Dawley rat liver at 100 mg/kg, po daily twice for 30 days by RT-PCR; assay type: functional, organism-based; design: dose 100 mg/kg
Outline: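 Male Sprague-Dawley rats (180 ± 10 g) fed HFHC diet (2% cholesterol, 10% yolk powder, 15% lard, 0.2% sodium cholate) 8 weeks, then gavaged with compound suspended in saline, 100 (mg/kg)/day, twice daily, 30 days (n = 8; untreated n = 6). Liver RNA, TaqMan real-time RT-PCR, comparative CT with GAPDH; fold of untreated HFHC control.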

Structure (SMILES) | fold change (FC) [1] | further results
COc1cc2c(cc1OC)-c1cc3ccc(OC)c(OC)c3c[n+]1CC2.[I-] | 0.8 | 
COc1ccc2c(c1OC)C[N+]1(Cc3ccccc3)CCc3cc4c(cc3C1C2)OCO4.[Br-] (stereo not given) | 1.1 | 
CCOC(=O)C[N+]12CCc3cc4c(cc3C1Cc1ccc(OC)c(OC)c1C2)OCO4.[Br-] (stereo not given) | 0.8 | 
CCCCCCc1c2[n+](cc3cc(OC)c(OC)cc13)CCc1cc3c(cc1-2)OCO3.[Cl-] | 1.1 | 
COc1cc2c[n+]3c(c(C)c2cc1OC)-c1cc2c(cc1CC3)OCO2.[Cl-] | 0.9 | 
COc1ccc2cc3[n+](cc2c1OC)CCc1cc(OCc2ccccc2)c(OCc2ccccc2)cc1-3.[Br-] | 1 | 
COc1ccc2cc3[n+](cc2c1OC)CCc1cc2c(cc1-3)OCO2.[Cl-] [BERBERINE CHLORIDE] | 2.2 | Activity [2]: 31.6%; Activity [3]: Active; Activity [4]: Active; Activity [5]: 23.9%; Activity [6]: 16.7%; Activity [7]: tde; Activity [8]: 27.4%; half-life [9]: 2.94 h; Activity [10]: tde; Activity [11]: inactive
COc1cc2c(cc1OC)CN1CCc3cc4c(cc3C1C2)OCO4 (stereo not given) | 1.3 | 
CCOc1cc2c(cc1O)-c1cc3ccc(OC)c(OC)c3c[n+]1CC2.[Br-] | 0.9 | 
COc1ccc2c(C)c3[n+](cc2c1OC)CCc1cc2c(cc1-3)OCO2.[Cl-] | 1.1 | 
COc1cc2c(cc1OC)C[N+]1(C)CCc3cc4c(cc3C1C2)OCO4.[I-] (stereo not given) | 0.9 | 
COc1ccc2c(c1OC)CN1CCc3cc4c(cc3[C@@H]1C2)OCO4 [CANADINE] | 1 | 
CCCCc1c2[n+](cc3cc(OC)c(OC)cc13)CCc1cc3c(cc1-2)OCO3.[Cl-] | 0.9 | 
CCCCc1c2[n+](cc3c(OC)c(OC)ccc13)CCc1cc3c(cc1-2)OCO3.[Cl-] | 0.9 | 
CC[N+]12CCc3cc4c(cc3C1Cc1cc(OC)c(OC)cc1C2)OCO4.[Br-] (stereo not given) | 0.8 | 
CCC[N+]12CCc3cc4c(cc3C1Cc1ccc(OC)c(OC)c1C2)OCO4.[I-] (stereo not given) | 1.2 | 
CCCc1c2[n+](cc3c(OC)c(OC)ccc13)CCc1cc3c(cc1-2)OCO3.[Cl-] | 0.9 | 
CCc1c2[n+](cc3c(OC)c(OC)ccc13)CCc1cc3c(cc1-2)OCO3.[Cl-] | 1.04 | 
COc1ccc2c(c1OC)C[N+]1(CCO)CCc3cc4c(cc3C1C2)OCO4.[Br-] (stereo not given) | 1.2 | 
COc1cc2c[n+]3c(c(Cc4ccccc4)c2cc1OC)-c1cc2c(cc1CC3)OCO2.[Br-] | 1 | 
COc1ccc2c(Cc3ccccc3)c3[n+](cc2c1OC)CCc1cc2c(cc1-3)OCO2.[Br-] | 1.4 | 
COc1cc2c(cc1O)-c1cc3ccc(OC)c(OC)c3c[n+]1CC2.[I-] [COLUMBAMINE IODIDE] | 1 | 
CCCOc1cc2c(cc1OCCC)-c1cc3ccc(OC)c(OC)c3c[n+]1CC2.[Br-] | 0.9 | 
CCC[N+]12CCc3cc4c(cc3C1Cc1cc(OC)c(OC)cc1C2)OCO4.[I-] (stereo not given) | 0.9 | 
COc1ccc2c(c1OC)C[N+]1(C)CCc3cc4c(cc3C1C2)OCO4.[I-] (stereo not given) | 1.1 | 
CCCCCCc1c2[n+](cc3c(OC)c(OC)ccc13)CCc1cc3c(cc1-2)OCO3.[Cl-] | 1 | 
CCOC(=O)C[N+]12CCc3cc4c(cc3C1Cc1cc(OC)c(OC)cc1C2)OCO4.[Br-] (stereo not given) | 1 | 
COc1cc2c(cc1OC)C[N+]1(Cc3ccccc3)CCc3cc4c(cc3C1C2)OCO4.[Br-] (stereo not given) | 0.9 | 
CCCC[N+]12CCc3cc4c(cc3C1Cc1ccc(OC)c(OC)c1C2)OCO4.[Br-] (stereo not given) | 1.1 | 
CC[N+]12CCc3cc4c(cc3C1Cc1ccc(OC)c(OC)c1C2)OCO4.[Br-] (stereo not given) | 1 | 
